Laboratory results: PubChem BioAssay AID493157 (Broad Institute, 2011)
The source made the active and inactive calls.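 The calls were made as follows: active = growth-lowering compounds whose AC50 is at most ten times the top tested dose; inconclusive = flat curve with moderate signal loss, or a poor fit; inactive = the rest.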

Experiments:
[1] = C. albicans growth inhibition without fluconazole, dose response, counter-screen for antifungal drug resistance project, CaCi-2 strain, Alamar Blue, dry powder, set 8 (AID 493157); conditions: C. albicans CaCi-2 growth without fluconazole, Alamar Blue, 48 h
Summary of the method: (§1)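 System: C. albicans CaCi-2 resistant isolate, fluconazole omitted. Quantity: inoculum OD600 0.00015. Medium: defined RPMI medium, MOPS, glucose, uridine. Doses: pinned compound alone. Schedule: 48 h static growth, 37 °C, 2 h room-temperature dye. Signal: Alamar Blue fluorescence, 544/590 nm. Read-out: yeast growth via fluorescence.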

[2] = system: C. albicans CaCi-2 (fluconazole-resistant clinical isolate) growth without fluconazole, Alamar Blue, 48 h; assay: as above
Summary of the method: as §1

O=C1OCCC1n1nc(-c2ccccc2)c2ccccc21 (centres undefined)
max activity ([1]; at 0.195 µM): -31.5% (inactive)

O=C(Cn1c2ccccc2c2nc3n(c(=O)c21)CCS3)N1CCCCC1
max activity ([1]; at 0.1 µM): -24.6% (inactive)

O=C(Cn1c2ccccc2c2nc3n(c(=O)c21)CCS3)N1CCOCC1
max activity ([1]; at 0.8 µM): -18.5% (inactive)

O=C(Cn1c2ccccc2c2nc3n(c(=O)c21)CCS3)N1CCCC1
max activity ([1]; at 12 µM): 17.2% (inactive)

O=C(Cn1c2ccc(F)cc2c2nc3n(c(=O)c21)CCS3)N1CCCC1
max activity ([1]; at 0.1 µM): -25.8% (inactive)

COC(=O)Cn1nc(-c2cccc(F)c2)c2ccccc21
max activity ([1]; at 0.8 µM): -22.1% (inactive)

COC(=O)Cn1nc(I)c2ccccc21
max activity ([1]; at 1.6 µM): -30.3% (inactive)

COC(=O)C(C)(C)n1nc(-c2ccccc2)c2ccccc21
max activity ([1]; at 0.1 µM): -31.3% (inactive)

FC(F)(F)c1ccc(-c2n[nH]c3ccccc23)cc1
max activity ([1]; at 0.195 µM): -25.6% (inactive)

O=C(Cn1c2ccc(F)cc2c2nc3n(c(=O)c21)CCS3)N1CCCCCC1
max activity ([1]; at 26 µM): 13.5% (inactive)

COC(=O)Cn1nc(-c2ccccc2)c2ccc(C(F)(F)F)cc21
max activity ([1]; at 0.1 µM): -34% (inactive)

O=C(O)Cn1nc(-c2ccccc2)c2ccccc21
max activity ([1]; at 6 µM): 18.6% (inactive)

O=C(Cn1nc(-c2ccccc2)c2ccccc21)OC1CCC1
AC50 [2]: > 26 µM (inactive)

COC(=O)CCCn1nc(-c2ccccc2)c2ccccc21
max activity ([1]; at 1.6 µM): -17.6% (inactive)

CCN(CC)C(=O)Cn1c2ccc(F)cc2c2nc3n(c(=O)c21)CCS3
max activity ([1]; at 0.38 µM): -28.9% (inactive)

O=C(Cn1c2ccccc2c2ccncc21)N1CCCCC1
max activity ([1]; at 6 µM): -15.9% (inactive)

COC(=O)Cn1nc(-c2ccc(F)cc2)c2ccccc21
max activity ([1]; at 3 µM): -27% (inactive)

O=C(Cn1c2ccc(F)cc2c2nc3n(c(=O)c21)CCS3)N1CCCCC1
max activity ([1]; at 26 µM): 27.4% (inactive)

COC(=O)Cn1nc(-c2ccc(C#N)cc2)c2ccccc21
max activity ([1]; at 26 µM): -38.6% (inactive)

COC(=O)Cn1nc(-c2ccccc2)c2ccccc21
max activity ([1]; at 12 µM): 35.4% (inactive)

COC(=O)Cn1nc(-c2ccccc2C)c2ccccc21
max activity ([1]; at 26 µM): 1.36% (inactive)

CCC(=O)Cn1nc(-c2ccccc2)c2ccccc21
max activity ([1]; at 0.8 µM): -10.2% (inactive)

COC(=O)Cn1nc(-c2ccccc2)c2cccc(C(F)(F)F)c21
max activity ([1]; at 0.1 µM): -21.2% (inactive)

CC1CCN(C(=O)Cn2c3ccccc3c3nc4n(c(=O)c32)CCS4)CC1
max activity ([1]; at 12 µM): -29.8% (inactive)

COC(=O)Cn1c(-c2ccccc2)nc2ccccc21
max activity ([1]; at 6 µM): 19.2% (inactive)

COc1ccc(-c2n[nH]c3ccccc23)cc1
max activity ([1]; at 6 µM): -32.5% (inactive)

CCN(CC)C(=O)Cn1c2ccccc2c2nc3n(c(=O)c21)CCS3
max activity ([1]; at 0.38 µM): -31.2% (inactive)

COC(=O)Cn1ncc2ccccc21
max activity ([1]; at 26 µM): -25.4% (inactive)

CCCCn1nc(-c2ccccc2)c2ccccc21
max activity ([1]; at 26 µM): 28% (inactive)
